Test results: ChEMBL document CHEMBL1121505, “Retinoic acid analogues. Synthesis and potential as cancer chemopreventive agents” (J Med Chem, 1980)

Assays:
Format in all cases: functional
[1] = Inhibition of skin tumor promoter -induced mouse epidermal ornithine decarboxylase (ODC) activity on TPA-induced mouse epidermis at a dose of 1.7(nmol)
Summary of the method: (§1)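 Female CD-1 mice, 7–9 weeks, shaved dorsal skin 1–2 days before, no hair regrowth. Retinoid applied topically in 0.2 mL acetone 1 h before single topical TPA (10.5 μg, 17 nmol, in 0.2 mL acetone). Killed 5 h after TPA. Five mice per group, skins pooled. Epidermal 30000g supernatant in 50 mM sodium phosphate, 0.1 mM pyridoxal phosphate, 0.1 mM EDTA.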

[2] = Inhibition of skin tumor promoter -induced mouse epidermal ornithine decarboxylase (ODC) activity on TPA-induced mouse epidermis at a dose of 17(nmol); summary of the method: as §1
[3] = Inhibition of skin tumor promoter -induced mouse epidermal ornithine decarboxylase (ODC) activity on TPA-induced mouse epidermis at a dose of 170(nmol); summary of the method: as §1

CCOC(=O)/C=C(C)/C=C/C=C(C)/C=C/C1=CC2CCC1C2 (stereo unspecified)
inhibition [1]: 46% | inhibition [2]: 63% | inhibition [3]: 95%

CCC1=C(/C=C/C(C)=C/C=C/C(C)=C/C(=O)O)C(C)(C)CCC1
inhibition [1]: 66% | inhibition [2]: 86% | inhibition [3]: 87%

CC(=O)Oc1cccc(/C=C/C=C(C)/C=C/C2=C(C)CCCC2(C)C)c1
inhibition [1]: 3% | inhibition [2]: 46% | inhibition [3]: 92%

CC1=C(/C=C/C(C)=C/C=C/C(C)=C/C(=O)O)C(C)(C)CCC1
inhibition [1]: 91%

COCCOCCOC(=O)/C=C(C)/C=C/C=C(C)/C=C/C1=C(C)CCCC1(C)C
inhibition [1]: 70% | inhibition [2]: 92% | inhibition [3]: 97%

CC1=C(/C=C/C(C)=C/C=C/C(C)=C/c2nn[nH]n2)C(C)(C)CCC1
inhibition [1]: 3% | inhibition [2]: 13% | inhibition [3]: 2%
